Experiments:
[1] = system: MZM-REP protein of Mib1 with deletion of residues 315-330; assay: ITC with crystallization construct MZM-REP; assay type: binding; conditions: Table S1
How it was run: (§1)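 MZM-REP protein is expressed as an N-terminal His6-SUMO fusion and loaded in the ITC cell at 42 μM, 25 C, stirred at 1000 RPM. Jag1 tail polypeptide is the titrant. Binding parameters come from a one-site binding model fit.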

[2] = system: Mib1 with deletion of either the MZM or REP region; assay: Co-immunoprecipitation with Mib1 lacking MZM or REP region; assay type: cell-based; conditions: HEK293T cells, Figure S1A
mutated Mib1 (ΔRNG) = assay: Co-immunoprecipitation with Mib1 mutated at MZM and/or REP interface; assay type: cell-based; conditions: HEK293T cells, Figure 5D
How it was run: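 Myc-tagged Mib1 (ΔRNG) and V5-tagged Jag1 co-transfected into sub-confluent HEK293T cells by lipofection. After 48 hr, cells lysed on ice in 0.5% Fos-Choline 12, 50 mM HEPES pH 7.4, 150 mM NaCl, DTT, ZnCl2, CaCl2 and protease inhibitors. Cleared lysate incubated with anti-V5 agarose for 1 hr at 4 C. Beads washed 3x, then analysed by anti-Myc and anti-V5 Western blot.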

[3] = system: Mib1 with Asp to Asn mutations in one or both Mib repeat(s); assay: Co-immunoprecipitation with Mib1 Asp to Asn mutants in one or both Mib repeat; assay type: cell-based; conditions: HEK293T cells, Figure S3D
MZM-REP, REP mutant = assay: ITC with REP mutant of MZM-REP; assay type: binding; conditions: 25 C; 42 μM; HEPES pH 7.4, 500 mM NaCl; REP side mutated; Figure 5C
How it was run: as §1

“Jag1: Jag1 construct, V5-tagged in co-immunoprecipitation” was tested, and the “effect of Mib1 Δ315-330 deletion on binding to Jag1” value [1] was “does not deleteriously affect binding”, the “co-immunoprecipitation with Mib1 lacking MZM or REP region” value [2] was “eliminates co-immunoprecipitation (co-IP)” and the “co-immunoprecipitation with Mib1, both interfaces mutated” value (mutated Mib1 (ΔRNG); both interfaces in combination) was “prevent co-immunoprecipitation”. The “co-immunoprecipitation with Mib1, MZM interface mutated” value (mutated Mib1 (ΔRNG); mutation targeting MZM:N-box interface alone) was “prevent co-immunoprecipitation”, the “co-immunoprecipitation with Mib1, REP interface mutated” value (mutated Mib1 (ΔRNG); mutation targeting REP:C-box interface alone) was “prevent co-immunoprecipitation” and the “contribution of Mib repeats to C-box binding, co-immunoprecipitation” value [3] was “first Mib repeat exerts a dominant role in C-box binding”.
For “full-length tail: Jag1 intracellular tail; HA-tagged in ubiquitin transfer; as DLL4 chimera in reporter assay”, the “binding to REP mutant by ITC” value (MZM-REP, REP mutant) was “attenuates binding”.
